Experiments:
P388 [1] = experiment: Antitumor activity against mouse P388 cells allografted mouse assessed as host survival at 20 mg/kg, ip qd for 9 days relative to control; format: functional; settings: route intraperitoneal
Summary of the method: (§1)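 NCI protocol: groups of five to ten mice inoculated ip with approximately 10^6 P-388 or L1210 cells. Drug given over a range of dose levels starting 24 h after implantation, once daily for 9 consecutive days. Survival expressed as %T/C = (average survival of treated)/(average survival of control) × 100.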

P388 [2] = experiment: Antitumor activity against mouse P388 cells allografted mouse assessed as host survival at 30 mg/kg, ip qd for 9 days relative to control; format: functional; settings: route intraperitoneal; summary of the method: as §1
P388 [3] = experiment: Antitumor activity against mouse P388 cells allografted mouse assessed as host survival at 40 mg/kg, ip qd for 9 days relative to control; format: functional; settings: route intraperitoneal; summary of the method: as §1
P388 [4] = experiment: Antitumor activity against mouse P388 cells allografted mouse assessed as host survival at 50 mg/kg, ip qd for 9 days relative to control; format: functional; settings: route intraperitoneal; summary of the method: as §1
Mus musculus [5] = experiment: Toxicity in mouse L1210 cells allografted mouse at 30 mg/kg, ip qd for 9 days; format: organism-based; set-up: dose 30 mg/kg, route intraperitoneal; settings: in vivo, 216 h
Summary of the method: (§2)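 Groups of five to ten mice were inoculated ip with about 10^6 L1210 cells and dosed once daily for 9 consecutive days beginning 24 h post-implantation. Toxicity was taken as the average body weight change at the end of drug treatment.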

Mus musculus [6] = experiment: Toxicity in mouse L1210 cells allografted mouse at 40 mg/kg, ip qd for 9 days; format: organism-based; set-up: dose 40 mg/kg, route intraperitoneal; settings: in vivo, 216 h; summary of the method: as §2
L1210 [7] = experiment: Antitumor activity against mouse L1210 cells allografted mouse assessed as host survival at 30 mg/kg, ip qd for 9 days relative to control; format: functional; settings: route intraperitoneal; summary of the method: as §1
L1210 [8] = experiment: Antitumor activity against mouse L1210 cells allografted mouse assessed as host survival at 40 mg/kg, ip qd for 9 days relative to control; format: functional; settings: route intraperitoneal; summary of the method: as §1
[9] = Binding affinity to synthetic melanin at 5.8 mg/100 mL after 15 mins by UV-spectroscopic analysis; format: physicochemical; settings: 0.25 h
Summary of the method: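 Synthetic melanin was made from DL-Dopa with tyrosinase in 0.1 M phosphate pH 6.6 at 37 °C for 4 h. Melanin suspension (1.1 mg dry weight) was mixed with phosphate buffer (0.05 M, pH 6.4, 5% Me2SO), water, and 1 mL of drug solution (5.8 mg/100 mL). The mixture was shaken 15 min at room temperature and filtered. Unbound drug in the filtrate was measured by UV against a drug-free blank.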

Mus musculus [10] = experiment: Toxicity in mouse P388 cells allografted mouse at 20 mg/kg, ip qd for 9 days; format: organism-based; set-up: dose 20 mg/kg, route intraperitoneal; settings: in vivo, 216 h
Summary of the method: (§3)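 NCI protocol. Groups of five to ten mice were inoculated intraperitoneally with about 10^6 tumor cells. Drug was given ip once daily for 9 consecutive days, starting 24 h after tumor implantation, over a range of dose levels. Toxicity was read as the average body weight change at the end of drug treatment.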

Mus musculus [11] = experiment: Toxicity in mouse P388 cells allografted mouse at 40 mg/kg, ip qd for 9 days; format: organism-based; set-up: dose 40 mg/kg, route intraperitoneal; settings: in vivo, 216 h; summary of the method: as §3
Mus musculus [12] = experiment: Toxicity in mouse P388 cells allografted mouse at 50 mg/kg, ip qd for 9 days; format: organism-based; set-up: dose 50 mg/kg, route intraperitoneal; settings: in vivo, 216 h; summary of the method: as §3
Mus musculus [13] = experiment: Toxicity in mouse P388 cells allografted mouse at 30 mg/kg, ip qd for 9 days; format: organism-based; set-up: dose 30 mg/kg, route intraperitoneal; settings: in vivo, 216 h; summary of the method: as §3
Mus musculus [14] = experiment: Toxicity in mouse B16 cells allografted mouse at 66.7 mg/kg, ip qd for 9 days; format: organism-based; set-up: dose 66.7 mg/kg, route intraperitoneal; settings: in vivo, 216 h
Summary of the method: (§4)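 Mice bearing B16 melanoma, dosed ip once daily for 9 days from 24 h after tumor implantation. Toxicity is recorded as the average body weight change at the end of drug treatment.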

Mus musculus [15] = experiment: Toxicity in mouse B16 cells allografted mouse at 40 mg/kg, ip qd for 9 days; format: organism-based; set-up: dose 40 mg/kg, route intraperitoneal; settings: in vivo, 216 h; summary of the method: as §4
Mus musculus [16] = experiment: Toxicity in mouse B16 cells allografted mouse at 24 mg/kg, ip qd for 9 days; format: organism-based; set-up: dose 24 mg/kg, route intraperitoneal; settings: in vivo, 216 h; summary of the method: as §4
B16 [17] = experiment: Antitumor activity against mouse B16 cells allografted mouse assessed as host survival at 66.7 mg/kg, ip qd for 9 days relative to control; format: functional; settings: route intraperitoneal
Summary of the method: (§5)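 B16 melanoma-bearing mice given drug ip once daily for 9 days, starting 24 h after tumor implantation. Read-out is average survival in days, expressed as %T/C = (average survival of treated mice)/(average survival of control mice) × 100.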

B16 [18] = experiment: Antitumor activity against mouse B16 cells allografted mouse assessed as host survival at 40 mg/kg, ip qd for 9 days relative to control; format: functional; settings: route intraperitoneal; summary of the method: as §5
B16 [19] = experiment: Antitumor activity against mouse B16 cells allografted mouse assessed as host survival at 24 mg/kg, ip qd for 9 days relative to control; format: functional; settings: route intraperitoneal; summary of the method: as §5
P388 [20] = experiment: Antitumor activity against mouse P388 cells allografted mouse assessed as host survival at 10 mg/kg, ip qd for 9 days relative to control; format: functional; settings: route intraperitoneal; summary of the method: as §1
Mus musculus [21] = experiment: Toxicity in mouse L1210 cells allografted mouse at 20 mg/kg, ip qd for 9 days; format: organism-based; set-up: dose 20 mg/kg, route intraperitoneal; settings: in vivo, 216 h; summary of the method: as §2
L1210 [22] = experiment: Antitumor activity against mouse L1210 cells allografted mouse assessed as host survival at 20 mg/kg, ip qd for 9 days relative to control; format: functional; settings: route intraperitoneal; summary of the method: as §1
Mus musculus [23] = experiment: Toxicity in mouse P388 cells allografted mouse at 10 mg/kg, ip qd for 9 days; format: organism-based; set-up: dose 10 mg/kg, route intraperitoneal; settings: in vivo, 216 h; summary of the method: as §3

Compound	T/C (P388 [1]) [%]	T/C (P388 [2]) [%]	T/C (P388 [3]) [%]	T/C (P388 [4]) [%]	Activity (Mus musculus [5]) [%]	Activity (Mus musculus [6]) [%]	T/C (L1210 [7]) [%]	T/C (L1210 [8]) [%]	Activity [9] [%]	Activity (Mus musculus [10]) [%]	Activity (Mus musculus [11]) [%]	Activity (Mus musculus [12]) [%]	Activity (Mus musculus [13]) [%]	Activity (Mus musculus [21]) [%]	T/C (L1210 [22]) [%]	other results
CN(C)/N=N\c1ccnc2ccc(Br)cc12	123	127	111	131	-1	-5.8	150	154	55.3	18	-3.5	-8.9	–	–	–	–
CN(C)/N=N\c1ccnc2cc(Br)ccc12	–	133	133	125	10	-2.8	129	141	57.3	–	-8.9	-15.1	-2.4	–	–	–
CN(C)/N=N\c1ccnc2c(Br)cccc12	109	113	125	117	6.1	-5.9	137	144	48.1	16	-3.3	-5	4.8	–	–	Activity (Mus musculus [14]): -3.7%; Activity (Mus musculus [15]): -3%; Activity (Mus musculus [16]): -1.1%; Survival (B16 [17]): 21.3 days; T/C (B16 [17]): 101%; Survival (B16 [18]): 19 days; T/C (B16 [18]): 90%; Survival (B16 [19]): 20.3 days; T/C (B16 [19]): 97%
CN(C)/N=N\c1ccnc2ccc(Cl)cc12	139	137	–	–	-10	–	156	–	41	0.8	–	–	-12.9	1	146	T/C (P388 [20]): 129%; Activity (Mus musculus [23]): -3.1%
CN(C)/N=N\c1ccnc2cc(Cl)ccc12	–	137	119	–	-1	–	152	–	48	–	-22.6	–	-16.3	5.1	154	–
